Data on one molecule can be found in ChEMBL document CHEMBL3804828, “2,4,6-Triaminopyrimidine as a Novel Hinge Binder in a Series of PI3Kδ Selective Inhibitors” (J Med Chem, 2016).

Structures are written as SMILES.

The subject of data set [1] is Rattus norvegicus. The data set can be described thus: In vivo inhibition of PI3Kdelta in collagen-induced Lewis rat arthritis model at 10 mg/kg administered bid through oral gavage at 2 to 12 hrs on 3rd and 7th day of compound dosing. The format is functional. The gist of the method: (§1)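 CIA Lewis rats dosed orally twice daily; plasma drug levels measured in blood samples taken at set times post-dose on days 3 and 7; trough PI3Kδ inhibition estimated from EC50/EC90 of the rat whole-blood ex vivo BCR-induced B-cell activation assay.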

Data set [2] is filed under the species Homo sapiens. The data set can be described thus: Selectivity ratio of IC50 for human recombinant PI3Kbeta to IC50 for human full length PI3Kdelta catalytic subunit/p85alpha. The gist of the method:
(§2)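 Ratio calculated from the isoform-specific PI3K IC50 values, with enzyme assays run in quadruplicate.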

The subject of data set [3] is Rattus norvegicus. The data set can be described thus: Antiarthritis activity in collagen-induced Lewis rat arthritis model assessed as reduction in cartilage damage administered bid through oral gavage for 7 days measured every day started on day 9 and continuing through day 16 of compound dosing. The format is functional. The gist of the method:
(§3)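 Female Lewis rats with established collagen-induced arthritis dosed orally by gavage twice daily for 7 days (study days 10–16) with vehicle, 0.34, 1.07, 4.6 or 10 mg/kg, or dexamethasone 0.03 mg/kg; right and left ankle diameters by caliper daily, days 9–16; ankle and knee sections graded 0–5 per histopathology parameter; p < 0.05 versus arthritis + vehicle.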

For data set [4], the species on record is Homo sapiens. The data set can be described thus: Selectivity ratio of IC50 for human full length PI3Kgamma to IC50 for human full length PI3Kdelta catalytic subunit/p85alpha. The procedure, abridged: as §2
Data set [5] addresses T1, Phosphatidylinositol 4,5-bisphosphate 3-kinase catalytic subunit delta isoform (Homo sapiens, UniProt O00329).
T1 sequence (O00329 whole entry): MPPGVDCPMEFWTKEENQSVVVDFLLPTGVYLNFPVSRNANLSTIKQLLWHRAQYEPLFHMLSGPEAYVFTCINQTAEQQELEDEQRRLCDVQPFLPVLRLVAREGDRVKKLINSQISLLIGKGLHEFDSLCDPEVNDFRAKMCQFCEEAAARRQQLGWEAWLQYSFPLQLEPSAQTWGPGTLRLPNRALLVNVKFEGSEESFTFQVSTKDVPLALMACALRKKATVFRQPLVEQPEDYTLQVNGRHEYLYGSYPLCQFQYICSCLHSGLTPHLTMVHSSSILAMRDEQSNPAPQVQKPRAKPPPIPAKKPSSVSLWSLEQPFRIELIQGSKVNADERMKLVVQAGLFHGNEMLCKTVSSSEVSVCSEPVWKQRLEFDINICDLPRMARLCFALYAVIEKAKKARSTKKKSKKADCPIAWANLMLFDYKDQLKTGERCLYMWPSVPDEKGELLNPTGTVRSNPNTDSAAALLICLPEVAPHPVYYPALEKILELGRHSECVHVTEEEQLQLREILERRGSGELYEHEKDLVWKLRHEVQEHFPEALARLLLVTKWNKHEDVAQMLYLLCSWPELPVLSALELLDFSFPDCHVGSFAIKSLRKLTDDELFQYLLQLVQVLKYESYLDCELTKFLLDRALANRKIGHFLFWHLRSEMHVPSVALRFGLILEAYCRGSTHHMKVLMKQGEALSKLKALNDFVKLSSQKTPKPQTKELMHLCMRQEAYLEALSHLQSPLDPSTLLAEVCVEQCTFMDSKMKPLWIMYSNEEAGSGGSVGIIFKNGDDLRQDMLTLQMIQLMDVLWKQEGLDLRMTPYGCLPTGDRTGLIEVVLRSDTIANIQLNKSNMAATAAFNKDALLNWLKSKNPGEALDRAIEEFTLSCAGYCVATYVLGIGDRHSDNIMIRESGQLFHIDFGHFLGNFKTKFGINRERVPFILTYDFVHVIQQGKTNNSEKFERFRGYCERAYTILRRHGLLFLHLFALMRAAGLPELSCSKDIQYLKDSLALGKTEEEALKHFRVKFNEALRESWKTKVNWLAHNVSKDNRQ
The data set can be described thus: Inhibition of PI3Kdelta in human whole blood assessed as basophil degranulation by measuring CD63 surface expression on CCR3 positive cells after 60 mins by flow cytometric analysis. The format is tissue-based. For orientation: In flow cytometry, cells or beads pass a laser one at a time.

Data set [6] can be described thus: Plasma clearance in Lewis rat at 1 mg/kg, iv administered via infusion over 30 mins measured after 24 hrs by LC/MS/MS analysis. The format is ADME, organism-based. The procedure, abridged: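 Female Lewis rats, n=3 per route; 30-min iv infusion at 1 mg/kg and oral dose at 5 mg/kg, both in 30% PEG 400/70% water; plasma concentration-time profiles sampled to 24 h; values as mean ± SD.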

Data set [7] concerns Rattus norvegicus. The data set can be described thus: Antiarthritis activity in collagen-induced Lewis rat arthritis model assessed as reduction in ankle inflammation at 1.07 mg/kg administered bid through oral gavage for 7 days measured every day started on day 9 and continuing through day 16 of compound dosing relative to vehicle-treated control. The format is functional. The gist of the method: as §3

A short description of data set [8]: Half life in Lewis rat at 5 mg/kg, po administered through gavage measured after 24 hrs by LC/MS/MS analysis. The format is ADME, organism-based. The following applies: in vivo.
A short description of data set [9]: Ratio of drug level in blood to plasma in beagle dog. The following applies: blood and plasma. The format is ADME, cell-free, Canis lupus familiaris.
Data set [10] in a line: Half life in beagle dog at 5 mg/kg, po administered through gavage measured after 24 hrs by LC/MS/MS analysis. The format is ADME, organism-based, Canis lupus familiaris. Conditions: in vivo.
A short description of data set [11]: Ratio of drug level in blood to plasma in Lewis rat. Conditions: blood and plasma. The format is ADME, cell-free.
The test system of data set [12] is Rattus norvegicus. The data set can be described thus: In vivo inhibition of PI3Kdelta in collagen-induced Lewis rat arthritis model at 1.07 mg/kg administered bid through oral gavage at 2 to 12 hrs on 3rd and 7th day of compound dosing. The format is functional. The procedure, abridged: as §1

In general, inhibition in vivo refers to the relative decrease from the control value, in per cent. In general, ED50 refers to the midpoint of the dose-response relation. A word on the EC50: it is the midpoint of the concentration-response curve. As usually defined, the clearance is a measure of how efficiently the substance is removed, as volume per time. A higher clearance goes with a high capacity for elimination. For orientation: half-life means the time needed for the level to fall by half in the phase considered. Low values mean rapid decline, high ones slow decline.

Take `C[C@H](Nc1nc(N)nc(N)c1C#N)c1nc2cccc(F)c2c(=O)n1-c1cc(F)cc(F)c1`: the inhibition in vivo at 10 mg/kg in [1] is more than 90%. For the same molecule, the figures for the Ratio IC50 in data set [2] and in data set [4] were 650 and 180, respectively. The ED50 in data set [3] was determined as 1.5 mg/kg. Moreover, the EC50 in [5] is 1 nM. This molecule also had a clearance in data set [6] of 12.3 mL/min/kg. Also, the inhibition in vivo at 1.07 mg/kg turned out to be 45% in [7] and 50% in data set [12]. Moreover, the half-life in data set [8] was 3.2 h; in data set [10], 2.17 h. The blood plasma ratio in [9] amounted to 2.6; in data set [11], 1.4.
